PKD1 inh – inhibitors of human PKD1 kinase, biochemical, fluorescence polarization. Serine/threonine-protein kinase D1 (Homo sapiens), Q15139. PKD1 kinase fluorescence polarization assay. inhibition, % (no concentration beside the values). 0.056% of 200,000 active
CHOP inh – inhibitors of CHOP promoter induction, primary screen, cell-based, unfolded protein response, luciferase reporter. inhibition, % at 10 µM. 3.8% of 220,000 active. CHO-K1 CHOP-promoter luciferase, tunicamycin-induced, 15-18 h;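 active means compounds that reduced the stress-induced luciferase reporter signal by more than about 70% of percent inhibition, limit read from the data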;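 further: 0% = tunicamycin plus vehicle and 100% = wells without tunicamycin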
Rad51 HR inh – human RAD51 strand exchange inhibitors, primary screen, biochemical, fluorescence. AID 1385, 2008. DNA repair protein RAD51 homolog 1 (Homo sapiens), Q06609. 0.085% of 200,000 active. inhibition, % at 10 µM. hRad51 DNA strand exchange, fluorescence dequenching;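 active means inhibition above 40% at the single screening dose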;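 further: 0% = DMSO control wells and 100% = blanks with heterologous ssDNA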
Target sequence (Q06609 whole entry, looked up): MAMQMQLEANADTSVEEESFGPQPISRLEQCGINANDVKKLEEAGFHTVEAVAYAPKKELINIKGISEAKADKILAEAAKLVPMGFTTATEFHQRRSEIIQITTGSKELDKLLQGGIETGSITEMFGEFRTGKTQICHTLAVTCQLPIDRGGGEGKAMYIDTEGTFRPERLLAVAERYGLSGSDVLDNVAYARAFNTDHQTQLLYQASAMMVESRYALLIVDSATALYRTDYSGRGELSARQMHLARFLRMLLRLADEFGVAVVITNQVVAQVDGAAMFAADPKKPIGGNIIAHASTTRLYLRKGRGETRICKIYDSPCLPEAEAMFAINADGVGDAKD
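Material: human Rad51–ssDNA filaments; Probe or stimulus: labelled 47-mer dsDNA for strand exchange; Doses: single 10 µM dose; Incubation: 37 °C 15-min filament assembly, 30-min compound preincubation, 15-min exchange; Technique: FRET fluorescence dequenching, excitation 485 nm, emission 520 nm; Measure: Fluorescence-based percent inhibition, control- and blank-normalised; Benchmarks: plate control and blank wells.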
Arbovirus anti – antivirals against arbovirus infection, primary screen, cell-based, full library, 10K replicate subset; arbovirus infection cell-based antiviral screen; inhibition, % at 10 µM; 0.37% of 200,000 active; in the data active means inhibition above about 30%
Lmaj promast – Leishmania major promastigote growth inhibition, primary screen. Leishmania major promastigotes, resazurin fluorescence viability. inhibition, % at 10 µM. 9% of 200,000 active. AID 1063, 2008;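 further: promastigotes grown with compound for 44 hours at 28 °C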
Wee1 degr inh – Wee1 degradation inhibitors, primary screen, cell-based, HeLa, Wee1K328M-luciferase, luminescence | Wee1-like protein kinase (Homo sapiens), P30291 | HeLa Luc-Wee1K328M stability; 100% = proteasome inhibitor MG132 effect | reporter increase, % at 5 µM | 1.2% of 220,000 active;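 active means activation above the mean of all tested compounds plus 3 SD, set per screening run, cut at about 8.8% in these data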;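 further: cells exposed to compound for 20 h before luminescence read; 0% = DMSO alone and 100% = MG132 at 30 µM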
* hit, by the source's call; . = not tested or not shown. Rows were chosen to be rich in hits. Some 12% of all compounds tested hit in one or more screens of this group. Unless noted, no stated cut-off is given here; in the data, active means inhibition above about 50%; inactive means the rest.

SMILES | PKD1 inh | CHOP inh | Rad51 HR inh | Arbovirus anti | Lmaj promast | Wee1 degr inh
CCc1ccc(NC(=O)N(Cc2cccnc2)Cc2ccco2)cc1 | 1 | 8 | -6 | -4 | 90* | 7
O=C(NNC(=S)Nc1ccccc1)Nc1ccccc1 | 8 | 9 | -2 | -3 | 8 | 8
CC1(C)CC(=O)C=C(NCc2cccnc2)C1 | -7 | -10 | -2 | 8 | -4 | 9.3*
O=C(CCN1CCN(c2ccccc2)CC1)Nc1ccc(OCc2ccccc2)cc1 | 4 | 30 | 5 | -7 | 3 | 0
CC(=O)Oc1ccc(N(c2ccccc2)S(=O)(=O)c2ccc(C)cc2)cc1 | 1 | 9 | -9 | 7 | 12 | 1
COc1ccc(Cc2n[nH]c(=S)n2Cc2ccccc2)cc1Cl | 2 | 16 | 10 | 0 | 97* | 1
FC(F)(F)c1ccccc1-n1c(CN2CCCCC2)n[nH]c1=S | . | 20 | 12 | . | . | -2
COc1cc(C(=O)Nc2ccc(Cl)c(C(F)(F)F)c2)cc(OC)c1OC | 4 | 50 | 5 | -15 | 80* | -3
Cc1cc(=O)c2ccc3ccccc3c2[nH]1 | -1 | 15 | . | 12 | 54* | -2
Cc1c(-c2ccccc2)oc2c(C(=O)N3CCN(c4ccccc4F)CC3)cccc2c1=O | 7 | 71* | . | -7 | 0 | -2
Cc1nc(Nc2cccc(C(C)O)c2)c2nnn(Cc3ccccc3F)c2n1 (configuration not stated) | 3 | 13 | 4 | 0 | 3 | 0
CC(=O)N1CCN(C2c3cccc4cccc(c34)C2NS(=O)(=O)c2ccccc2)CC1 (configuration not stated) | -5 | -1 | -2 | 9 | 1 | 1
CCOC(=O)Cn1c(=O)oc2cc(S(=O)(=O)N3CCN(c4ccccn4)CC3)ccc21 | 10 | 31 | -1 | 9 | -7 | -1
O=C(NCc1ccc(Cl)cc1)c1cc([N+](=O)[O-])ccc1Cl | 2 | -12 | 4 | 6 | -9 | 4
COc1ccc(O)c(C(=O)CC(=O)c2ccccc2C)c1 | 8 | 104* | -27 | -20 | 92* | 8.9*
CC(C)(C)c1cc(NC(=O)CSc2nncs2)n(-c2ccccc2)n1 | -8 | 7 | -10 | -1 | 55* | -2
CNC(=S)NC1(C)CCS(=O)(=O)C1 (configuration not stated) | . | 11 | . | . | . | -1
N=c1c2c(-c3ccccc3)c(-c3ccccc3)n(Cc3ccco3)c2ncn1CCN1CCOCC1 | -17 | 14 | -1 | -43 | 100* | 0
O=C(Nc1cccs1)Nc1c(F)c(F)c(F)c(F)c1F | 1 | 7 | 4 | 3 | 55* | 9
CCN(CC)S(=O)(=O)c1ccc2c(c1)nc(CCC(=O)Nc1ccccc1Cc1ccccc1)n2CC | 6 | 8 | 1 | -10 | 86* | -3
COCCOC(=O)C1=C(C)N(c2ccccc2)C(=S)NC1c1ccccc1C(F)(F)F (configuration not stated) | -6 | 11 | 3 | 17 | 15 | 1
CCOC(=O)c1c(NC(=O)c2cc(-c3ccc(O)cc3)on2)sc(C(C)=O)c1C | -7 | 35 | . | 1 | -10 | -2
O=C(c1cn(-c2ccccc2)nc1-c1ccc(F)cc1)N1CCCCC1 | -8 | 23 | 11 | -4 | 81* | 0
COc1ccc(/C=C/C(=O)N2CCN(c3ccccn3)CC2)c2ccccc12 | -3 | 23 | -9 | -15 | -3 | -3
Cc1nnc2n1CCCCC2 | . | -4 | . | . | . | -1
SMILES | PKD1 inh | CHOP inh | Rad51 HR inh | Arbovirus anti | Lmaj promast | Wee1 degr inh
Cc1ccc(Cn2ccc(NC(=O)c3nc4ncccn4n3)n2)cc1 | -1 | 15 | 6 | 7 | 51* | -2
CN(Cc1cn(C)nc1-c1ccccc1F)CC1CCCCO1 (configuration not stated) | 2 | 13 | 21 | 4 | -3 | 6
CC(C)Cn1c2c(c(O)c(C(=O)Nc3nccs3)c1=O)CCCC2 | -1 | 12 | . | 37* | 4 | 4
COc1ccc(/C=N/NC(=O)c2cccnc2)c(C(=O)O)c1OC | . | -11 | 12 | . | . | -1
Cc1n[nH]c(C)c1S(=O)(=O)N1CCCC(C(=O)N2CCN(c3ccc(Cl)cc3)CC2)C1 (configuration not stated) | -4 | 33 | -11 | -1 | 52* | -3
COc1ccc(C2CC(c3cccs3)=NN2S(C)(=O)=O)cc1 (configuration not stated) | . | 6 | 0 | . | . | 2
COc1cccc(CN(c2ccc3c(c2)CCC3)S(=O)(=O)c2ccc(-n3cnnn3)c(OC)c2)c1 | -12 | 21 | . | -5 | 66* | 4
Cc1nnc(SCC(=O)NCc2ccccc2Cl)[nH]c1=O | 7 | 4 | 3 | 10 | -14 | 2
O=S1(=O)CCC(NC(=S)SCCOc2ccccc2)C1 (configuration not stated) | -5 | 60 | 4 | -8 | 92* | -1
CCOC(=O)c1nc2cc3n(c(CC(C)C)c-2c1C)CC(C)=C3C | -6 | 17 | 7 | 10 | 64* | -1
CC(C)Oc1cccc(C(=O)Nc2ccc(CN3CCOCC3)cc2)c1 | -7 | 51 | 5 | -5 | 79* | 1
C=CCn1c(-c2sc3nc(C)cc(C)c3c2N)n[nH]c1=S | . | -2 | -10 | . | . | -1
COc1ccccc1N(Cc1cc(=O)[nH]c2ccccc12)C(=O)c1ccc([N+](=O)[O-])cc1 | . | 15 | 16 | . | . | -4
CC(C)Cc1nc2ccccc2[nH]1 | . | -1 | . | . | . | 0
COc1cc2c(cc1NC(=O)CN(C)Cc1nc3ccccc3c(=O)[nH]1)oc1ccccc12 | -7 | 74* | -12 | 2 | -7 | -1
CCOc1ccc(-n2c(=O)[nH]c3sc4c(c3c2=O)CCCC4)cc1 | -7 | -4 | -6 | 40* | 0 | -3
COc1ccc(/C=C2/C(=O)OCc3cc(OC)c(OC)cc32)cc1 | -1 | 34 | 2 | -24 | 4 | 1
CCOc1ccc(C(C)NC(=O)C2CCC2)cc1 (configuration not stated) | 6 | -6 | -6 | 3 | 0 | 0
COC(=O)c1oc2ccc(Br)cc2c1NC(=O)CN1CCN(C)CC1 | -2 | . | -4 | . | 100* | -2
O=C1NN=C(c2ccc(Cl)cc2)CC1c1c[nH]c2ccccc12 (configuration not stated) | -13 | 4 | 5 | 9 | 16 | 3
C/C(=N\NC(=O)Cn1c(-c2ccccn2)nc2ccccc21)c1ccccc1 | -4 | -2 | -9 | -9 | 68* | -1

Compound activity: PubChem BioAssay, several laboratories
